# Assay outcomes as filed in PubChem BioAssay.
# Hits are enriched below; roughly 1.6% of the tested compounds scored in any of these assays.
# procasp7 counter = counter-screen: procaspase-7 (human) activation; hit rate 0.093% among 330,000; activation, % at 8.5 µM; P55210; recombinant procaspase-7, Ac-DEVD-pNA absorbance 405 nm; D23A/D198A/D206A triple mutant, cannot self-cleave; scale: DMSO 0, 5 µM enzyme 100;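 active = percent activation above the screen-wide mean plus 3 SD, cut at about 25% in these data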
#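 Assay system: Uncleavable procaspase-7 mutant enzyme | Input: 2 µM procaspase-7 mutant as dispensed | Timing: 1 h compound preincubation, 2 h substrate cleavage, 25 °C | Repeats: One well per compound | Control set: DMSO wells as 0%, DMSO with 5 µM added PC-7 as 100% | Technique: Epi-absorbance of released pNA at 405 nm, two timepoints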
# proCasp3 act = activates human procaspase-3; AID 463141; P42574; recombinant procaspase-3 D3A, Ac-DEVD-pNA absorbance 405 nm; activation, % at 8.5 µM; hit rate 0.11% among 330,000;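 active = activation above the mean of all tested compounds plus 3 SD, cut at about 21% in these data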;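 note: 0% = DMSO alone and 100% = DMSO wells spiked with extra 5 µM PC-3 D3A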
#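 Test system: Procaspase-3 D3A mutant; medium: Zinc-free HEPES/NaCl buffer with 0.01% Triton X-100 at pH 7.4; reagent: DEVD-pNA substrate; doses: one concentration, 8.5 µM nominal, 0.8% DMSO; times: 1 h preincubation plus 2 h reaction at 25 °C; signal: Epi-absorbance at 405 nm of released p-nitroaniline, 0 and 120 min; replicates: singlicate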
# KLK7 zymogen act = proKLK7 (human) activation, primary screen | purified proKLK7, EDANS-DABCYL substrate fluorescence; 100% is mature enzyme control, 0% vehicle | P49862 | hit rate 0.9% among 370,000 | activation, % at 7 µM;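 active = activation above the mean of all tested compounds plus 3 SD, computed per campaign excluding outliers beyond control limits, cut at about 13% in these data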
# Target sequence (P49862 whole entry, looked up): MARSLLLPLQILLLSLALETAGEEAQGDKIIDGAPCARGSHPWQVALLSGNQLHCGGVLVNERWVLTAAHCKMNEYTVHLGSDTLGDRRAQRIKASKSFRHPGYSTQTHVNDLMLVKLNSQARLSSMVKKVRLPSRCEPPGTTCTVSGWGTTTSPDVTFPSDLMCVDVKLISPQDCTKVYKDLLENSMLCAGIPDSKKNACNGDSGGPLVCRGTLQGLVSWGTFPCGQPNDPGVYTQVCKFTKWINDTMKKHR
# Neddylation inh = inhibitors of human cullin neddylation | P61081+Q13564 | calls only at 25 µM | TR-FRET cullin neddylation, biochemical | hit rate 0.58% among 360,000; in the data active = inhibition above about 36%
# Starred values were filed as active, the others as inactive; i = inactive; · = not tested or not shown; + = active, no number.
SMILES,procasp7 counter,proCasp3 act,KLK7 zymogen act,Neddylation inh
Cc1nccn1CCOc1ccc(Cl)cc1,3,6,0,i
CC(=O)Nc1cccc(-c2cc(C(C)=O)c3n(c2=O)CCC3)c1,·,·,0,·
O=C(COc1ccc2c3c(c(=O)oc2c1)CCCC3)N[C@@H](Cc1ccccc1)C(=O)O,4,8,-1,+
O=C(CCn1cnc(-c2ccccc2)c1-c1ccccc1)N/N=C/c1ccccc1O,-21,-18,-5,+
CCCN(CCC)CCCNC(=O)c1cc2cc3ccc(OC)cc3nc2o1,-4,4,61*,i
C[C@@H]1ON(C)[C@H]2C[C@H]3c4cc(-c5ccc(F)cc5)ccc4CCN3C[C@@H]12,·,·,1,·
O=C(NC1CCCC1)c1cc2nc(-c3ccccc3)cc(-c3ccccc3)n2n1,6,1,-1,·
Cc1cc(=O)oc2cc(NC(=O)C(C)Oc3ccc(F)cc3)ccc12 (stereo not given),2,6,3,+
COC(=O)c1nc2n(n1)C(c1cccc(Cl)c1)C1=C(CC(C)(C)CC1=O)N2 (stereo not given),-5,10,19*,i
COc1ccc(C(=O)NCCCN(C)CCCNC(=O)c2ccc(OC)cc2)cc1,3,6,0,i
COc1ccc(CCn2c(O)cc3nn(-c4nc5ccccc5s4)c(=O)c-3c2C)cc1,-5,0,0,+
O=C(N/N=C/c1cn(-c2ccccc2)nc1-c1cccs1)c1ccncc1,-32,-30,0,+
Cc1nc(N2CCN(C(=O)c3ccc(Cl)cc3)CC2)c(C#N)c2c1COC(C)(C)C2,4,-5,-1,+
Cc1ccc(CN2C(=O)/C(=C\c3ccc(C(=O)NCc4cccnc4)cc3)Oc3ccccc32)cc1,25,27*,-5,·
O=C(Nc1nccs1)c1ccccc1Br,-2,-4,0,i
O=C(NN1C(=O)c2ccccc2NC1c1ccco1)c1ccccc1 (stereo not given),3,2,1,i
Cc1csc(NC(=O)CSCC(=O)O)c1-c1nc2ccccc2s1,9,-3,10,+
CCNC(=O)NC(=O)COC(=O)c1ccccc1SCC(=O)NC(=O)NCC,-24,-30,39*,·
Cc1cc(Nc2ccccc2C(=O)O)n2ncnc2n1,·,·,0,+
CCOC(=O)Cc1nnc(NC(=O)CSc2nnc3c4ccccc4n(C(C)C)c3n2)s1,-3,-6,1,i
CCCN(CC(=O)Nc1ccccc1OC)C(=O)CCC(=O)c1ccc(OCC)cc1,9,2,0,i
CN(C)c1ccc(/C=N/NC(=S)NCc2ccccc2)cc1,32*,90*,-12,·
CCOc1ccc(/C=C/c2nc(C#N)c(NCCCOC)o2)cc1,2,-5,-15,·
Cc1ccc(-c2cc(C(F)(F)F)n3nc(C(=O)NCCCn4ccnc4)cc3n2)cc1C,4,19,-3,+
O=C(Oc1ccc2c3c(c(=O)oc2c1)CCCC3)c1cccs1,-3,6,-24,·
SMILES,procasp7 counter,proCasp3 act,KLK7 zymogen act,Neddylation inh
O=S(=O)(NCc1ccccc1Cl)c1cccs1,4,3,0,i
NC(=O)c1c(NC(=O)c2cccc(N3C(=O)CCC3=O)c2)sc2c1CCCCC2,-3,1,1,+
COC(=O)[C@]12C[C@H](CC(=O)N3CCN(C(=O)c4ccco4)CC3)C(=O)N(Cc3ccc(Cl)cc3Cl)C1=C[C@H](C1CCCC1)O[C@@H]2C,·,·,0,·
c1ccc2nc3ccccc3nc2c1,-1,9,0,i
C/C(=N\NC(=O)c1ccc(NS(=O)(=O)c2cccs2)cc1)c1ccc(O)cc1O,-24,-40,-1,+
Fc1ccccc1-c1nc2nc3ccccc3nc2n1CC1CCCO1 (stereo not given),-4,-7,2,+
COc1ccc(/C=N/NC(=O)c2[nH]c3ccc(Cl)cc3c2-c2ccccc2)c(C(=O)O)c1OC,-9,-11,1,+
c1cc2c3c(cccc3c1)NC1(CCC3(CC1)Nc1cccc4cccc(c14)N3)N2,-16,-4,-1,+
Cc1ccc(-c2ccc(CCC(=O)O)n2CC(=O)O)cc1,-12,-9,·,+
c1ccc2nc(-c3nc4ccccc4o3)ccc2c1,1,6,2,+
C=CCN1C(=O)[C@@H](CC(=O)NCc2cccs2)[C@]2(C(=O)OCC)CCCCC/C=C/12,·,·,0,·
O=C1Nc2ccccc2N(C(=O)c2c(F)cccc2F)C1c1nc2ccccc2[nH]1 (stereo not given),·,·,-48,+
